ARFGAP1 inh: inhibitors of rat ARFGAP1 GAP activity, primary screen, biochemical, fluorescence polarization, GDP tracer. ADP-ribosylation factor GTPase-activating protein 1 (Rattus norvegicus), Q62848. Arfgap1-stimulated ARF1 GTP hydrolysis, GDP FP detection. inhibition, % at 16.5 µM. actives 0.26% (n = 360,000). AID 651572, 2012;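 active = inhibition above a per-plate limit, mean inhibition of low control wells plus 3 SD, cut at about 25% in these data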
Target sequence (Q62848 1-136 limits assumed): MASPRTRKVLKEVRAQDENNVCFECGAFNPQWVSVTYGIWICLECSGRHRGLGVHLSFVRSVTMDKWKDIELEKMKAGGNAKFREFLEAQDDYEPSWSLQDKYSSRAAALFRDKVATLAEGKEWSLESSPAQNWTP
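System: truncated rat Arfgap1 GAP domain / Benchmarks: high control wells lacking Arfgap1, low control full reaction with DMSO / Times: compound-enzyme preincubation 20 min, reaction 120 min, detection 60 min, 25 °C / Repeats: one replicate per compound / Also added: human ARF1(Δ1-17)-GTP substrate / Measured by: Tracer-displacement fluorescence polarization with EDTA stop, 620/688 nm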
TDP2 inh: human TDP2 enzyme inhibitors, primary screen, biochemical, epi absorbance, recombinant enzyme; Tyrosyl-DNA phosphodiesterase 2 (Homo sapiens), O95551; T5PNP hydrolysis, p-nitrophenol absorbance 415 nm; inhibition, % at 12.8 µM; actives 0.34% (n = 370,000); AID 720702, 2013;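 active = inhibition above the mean of all tested compounds plus 3 SD, set per campaign, cut at about 25% in these data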
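test system = human TDP2 enzyme | input = TDP2 enzyme at 120 nM final | medium = 50 mM Tris-HCl pH 7.5 with Mg2+, KCl, DTT, BSA | also added = T5PNP substrate, 5 mM | times = 2 h at 37 °C | technique = epi absorbance | benchmarks = high control without enzyme, low control DMSO plus TDP2 | replication = each compound tested once, singlicate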
Casp6 inh: human caspase-6 inhibitors, primary screen, biochemical, VEID-R110 fluorescence, single point, set 2 | purified caspase-6, Z-VEID-R110 cleavage fluorescence | inhibition, % at 12.5 µM | actives 0.53% (n = 350,000) | AID 686996, 2013;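 active = mean inhibition across replicates at least about 35%, with every replicate also reaching that limit, limit read from the data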
Target sequence (P55212 24-179 limits assumed): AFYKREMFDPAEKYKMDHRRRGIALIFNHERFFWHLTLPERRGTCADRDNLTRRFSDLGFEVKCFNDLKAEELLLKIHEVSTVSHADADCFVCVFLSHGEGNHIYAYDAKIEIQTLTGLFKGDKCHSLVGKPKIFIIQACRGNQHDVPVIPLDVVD
Target sequence (P55212 194-293 limits assumed): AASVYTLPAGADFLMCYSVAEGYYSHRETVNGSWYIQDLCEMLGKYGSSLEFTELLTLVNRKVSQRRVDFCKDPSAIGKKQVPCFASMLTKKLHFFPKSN
LEDGF integ inh: blockers of LEDGF/p75-dependent integrase strand transfer – biochemical, TR-FRET, high throughput, primary screen | HIV-1 integrase (with human LEDGF/p75) | TR-FRET IN-LEDGF/p75 DNA integration, Eu/Cy5 | inhibition, % at 3.7 µM | actives 0.64% (n = 370,000) | AID 743269, 2014;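 active = inhibition above the screen-wide mean plus 3 SD, cut at about 13% in these data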;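 note: signal is the Cy5 over europium emission ratio at 671 and 618 nm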
ASAP1 inh: inhibitors of human ASAP1 ArfGAP activity, primary screen, biochemical, fluorescence polarization. Arf-GAP with SH3 domain, ANK repeat and PH domain-containing protein 1 (Homo sapiens), …. ASAP1-stimulated ARF1 GTP hydrolysis, GDP FP detection. inhibition, % at 16.5 µM. actives 0.19% (n = 360,000). AID 624377, 2012; in the data active = inhibition above about 25%
IN multimer act: HIV-1 IN multimer formation enhancers, counter-screen for LEDGF/p75 integration inhibitor project, biochemical, TR-FRET. shares compounds with LEDGF integ inh. TR-FRET HIV-1 integrase multimerization. activation, % at 7.7 µM. actives 17% (n = 2,000); in the data active = activation above about 8.9%
TRFRET interf: TR-FRET optical interference artefacts, confirmation, artefact control for LEDGF/p75-dependent integration inhibitor project, biochemical, HIV-1 IN multimerization; TR-FRET optical interference counterscreen; shares compounds with LEDGF integ inh; inhibition, % at 7.7 µM; 2,000 tested, under 10 active; AID 1053135, 2014;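 active = inhibition above the mean over all tested compounds plus 3 SD, which no compound reached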
LEDGF integ conf: inhibitors of HIV-1 IN-LEDGF/p75 DNA integration, confirmation, biochemical, TR-FRET. inhibition, % at 3.7 µM. AID 1053136, 2014. TR-FRET LEDGF/p75-dependent HIV-1 integration. shares compounds with LEDGF integ inh. actives 36% (n = 2,000); in the data active = inhibition above about 14%
Numbers stand for hits. This is a sample that favours compounds with a hit; in the whole collection about 1.3% have one here.

How did O=C(NCCCN1CCOCC1)c1cc(-c2ccc(F)cc2)on1 do in these assays?
ARFGAP1 inh: inactive; TDP2 inh: inactive; LEDGF integ inh: inactive; ASAP1 inh: inactive

How did C=CCN(CC=C)C(=S)NC(=O)c1ccc(-c2ccccc2)cc1 do in these assays?
ARFGAP1 inh: inactive; TDP2 inh: inactive; LEDGF integ inh: 23; ASAP1 inh: inactive; IN multimer act: inactive; TRFRET interf: inactive; LEDGF integ conf: 17

What do the screens show for `COc1cccc(CNC(=O)c2ccccc2C(=O)NC(C)(C)C(=O)NCc2cccc(OC)c2)c1`?
ARFGAP1 inh: inactive; TDP2 inh: inactive; Casp6 inh: inactive; LEDGF integ inh: inactive; ASAP1 inh: inactive

Results for COc1ccccc1-c1c(C)nn2c(N3CCN(Cc4ccccc4)CC3)cc(C)nc12 ?
ARFGAP1 inh: inactive; TDP2 inh: inactive; Casp6 inh: inactive; LEDGF integ inh: inactive; ASAP1 inh: inactive

How did Cc1ccc(C(=O)Nc2ccc3c(c2)OCCO3)o1 do in these assays?
ARFGAP1 inh: inactive; TDP2 inh: inactive; Casp6 inh: inactive; LEDGF integ inh: inactive; ASAP1 inh: inactive

What do the screens show for `O=S(=O)(Nc1nc(-c2ccco2)c(-c2ccco2)s1)c1ccc(F)cc1F`?
ARFGAP1 inh: inactive; TDP2 inh: inactive; Casp6 inh: 62; LEDGF integ inh: 35; ASAP1 inh: inactive; IN multimer act: inactive; TRFRET interf: inactive; LEDGF integ conf: inactive

What do the screens show for `C=CCN(CC=C)C(=S)NC(=O)c1ccc(C)c(Br)c1`?
ARFGAP1 inh: inactive; TDP2 inh: inactive; LEDGF integ inh: 25; ASAP1 inh: inactive; IN multimer act: inactive; TRFRET interf: inactive; LEDGF integ conf: 33

What do the screens show for `CCN(CC)CCNC(=O)C1c2ccccc2Oc2ccccc21`?
ARFGAP1 inh: inactive; TDP2 inh: inactive; Casp6 inh: inactive; LEDGF integ inh: inactive; ASAP1 inh: inactive

Results for CC(=O)Nc1ccc2c(c1)C(=O)N(C)[C@H]1CC[C@@H](CC(=O)NCc3ccc(Cl)cc3)O[C@@H]1CO2 ?
Casp6 inh: inactive

How did O=C(/C=C/c1ccco1)Nc1ccccc1C(=O)O do in these assays?
ARFGAP1 inh: inactive; TDP2 inh: inactive; LEDGF integ inh: 17; ASAP1 inh: inactive; IN multimer act: inactive; TRFRET interf: inactive; LEDGF integ conf: 33

What do the screens show for `CCOC(=O)/C=C/C(=O)OCC(=O)Nc1cccc(Cl)c1Cl`?
ARFGAP1 inh: inactive; TDP2 inh: inactive; Casp6 inh: inactive; LEDGF integ inh: inactive; ASAP1 inh: inactive

How did O=c1c(O)c(-c2ccc(O)c(O)c2)oc2cc(O)cc(O)c12 do in these assays?
ARFGAP1 inh: inactive; TDP2 inh: inactive; LEDGF integ inh: 89.4; ASAP1 inh: inactive; IN multimer act: 40.7; TRFRET interf: inactive; LEDGF integ conf: 88.4

How did COc1ccc(C(=O)Nc2ccc(S(=O)(=O)NC(C)(C)C)cc2)cc1[N+](=O)[O-] do in these assays?
ARFGAP1 inh: inactive; TDP2 inh: inactive; Casp6 inh: inactive; LEDGF integ inh: inactive; ASAP1 inh: inactive

Results for O=[N+]([O-])c1ccc(/C=N/n2c(COc3ccccc3)n[nH]c2=S)cc1 ?
ARFGAP1 inh: inactive; TDP2 inh: inactive; LEDGF integ inh: inactive; ASAP1 inh: inactive

What do the screens show for `NC(=O)N/N=C/c1ccc([N+](=O)[O-])o1`?
ARFGAP1 inh: inactive; TDP2 inh: inactive; Casp6 inh: inactive; LEDGF integ inh: inactive; ASAP1 inh: inactive

Results for COC(=O)c1sc2nc(-c3ccco3)ccc2c1N ?
ARFGAP1 inh: inactive; TDP2 inh: inactive; LEDGF integ inh: 52; ASAP1 inh: inactive; IN multimer act: inactive; TRFRET interf: inactive; LEDGF integ conf: inactive

How did COC(=O)[C@]12CCCCC=C1N(Cc1cccc3ccccc13)C(=O)[C@H](CC(=O)N1CCCCC1)C2 do in these assays?
ARFGAP1 inh: inactive; TDP2 inh: inactive; Casp6 inh: inactive; LEDGF integ inh: 82.3; ASAP1 inh: inactive; IN multimer act: inactive; TRFRET interf: inactive; LEDGF integ conf: inactive

What do the screens show for `C(=C\c1ccc2nncn2c1)/c1ccccc1`?
ARFGAP1 inh: inactive; TDP2 inh: inactive; Casp6 inh: inactive; LEDGF integ inh: 14; ASAP1 inh: inactive; IN multimer act: inactive; TRFRET interf: inactive; LEDGF integ conf: inactive

Results for CSc1ccc(C(=O)C2CCCN(C(=O)c3cccnc3SC)C2)cc1 (stereo unspecified) ?
ARFGAP1 inh: inactive; TDP2 inh: inactive; Casp6 inh: inactive; LEDGF integ inh: inactive; ASAP1 inh: inactive

What do the screens show for `Cc1cccc(/C=C/c2nc3ccccc3c(=O)n2Cc2ccccc2)c1`?
ARFGAP1 inh: inactive; TDP2 inh: inactive; Casp6 inh: inactive; LEDGF integ inh: inactive; ASAP1 inh: inactive

Results for CCOc1ccccc1NC(=O)CN1CCC(NC(=O)c2ccccc2C)CC1 ?
ARFGAP1 inh: inactive; TDP2 inh: inactive; Casp6 inh: inactive; LEDGF integ inh: 20.7; ASAP1 inh: inactive; IN multimer act: inactive; TRFRET interf: inactive; LEDGF integ conf: inactive

Results for COc1ccc(C)cc1NC(=O)CSc1nnc(-c2n[nH]c3c2CCC3)n1N ?
TDP2 inh: inactive; LEDGF integ inh: inactive

Results for CC1=CN2C(=N)/C(=C/c3ccc([N+](=O)[O-])o3)C(=O)N=C2S1 ?
ARFGAP1 inh: inactive; TDP2 inh: inactive; Casp6 inh: 37; LEDGF integ inh: 18; ASAP1 inh: inactive; IN multimer act: inactive; TRFRET interf: inactive; LEDGF integ conf: 17

Results for C[C@@H]1[C@H](O)[C@@H](C)/C=C/C=C/C=C/C=C/C=C/C=C/C=C/[C@H](OC2O[C@H](C)[C@@H](O)[C@H](N)[C@@H]2O)C[C@@H]2O[C@](O)(C[C@@H](O)C[C@@H](O)[C@H](O)CC[C@@H](O)C[C@@H](O)CC(=O)O[C@H]1C)C[C@H](O)[C@H]2C(=O)O (stereo partly specified) ?
TDP2 inh: inactive; LEDGF integ inh: 32; IN multimer act: inactive; TRFRET interf: inactive; LEDGF integ conf: 78
